Measured values reported in ChEMBL document CHEMBL3526153, “Metabolism of gambogic acid in rats: a rare intestinal metabolic pathway responsible for its final disposition” (Drug Metab Dispos, 2011).

Assays:
[1] = Retention time of the compound in Sprague-Dawley rat bile treated with gambogic acid at 4 mg/kg, iv measured over 24 hrs by LC-DAD-MS/MS analysis; format: ADME, organism-based; set-up: dose 4 mg/kg, route intravenous; conditions: in vivo
In short: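 SD rats, n=4, bile-duct cannulated under chloral hydrate and allowed 1 h recovery. GA 4 mg/kg i.v.; bile collected on ice, pooled 0–24 h. C18 LC-DAD-MS/MS at 0.25 mL/min with acetonitrile gradient (38% to 80%) in 10 mM ammonium acetate, 40 °C, negative ESI.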

[2] = Drug level in Sprague-Dawley rat feces treated with gambogic acid at 4 mg/kg, iv measured over 24 hrs by LC-DAD-MS/MS analysis; format: ADME, organism-based; set-up: dose 4 mg/kg, route intravenous; conditions: in vivo
In short: (§1)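 SD rats (250 ± 20 g), n=4, given GA 4 mg/kg i.v. via tail vein in 2 mL; feces pooled 0–24 h and stored at −20 °C. Feces (0.6 g) homogenized in 50% acetonitrile, sonicated, centrifuged, filtered, then ethyl acetate extraction. Analysed by C18 LC-DAD-MS/MS (gradient 38–80% acetonitrile, 10 mM ammonium acetate, 40 °C), negative ESI.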

[3] = Drug level in rat liver microsomes assessed as CYP450-mediated compound formation treated with gambogic acid at 50 uM preincubated for 10 mins followed by NADPH addition measured after 1 hr by LC-DAD-MS/MS analysis; format: ADME
In short: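 GA 50 µM with rat liver microsomes 1.0 mg/mL in 0.1 M PBS pH 7.4, pre-incubated 10 min at 37 °C. Started with NADPH (6.0 mM final) and run 1 h at 37 °C. Controls lacked NADPH or microsomes; duplicate. Stopped with ice-cold acetonitrile, centrifuged, supernatant dried and reconstituted. Isocratic LC (65% acetonitrile), negative-ion ESI MS/MS.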

[4] = Drug level in intestine (unknown origin) treated with gambogic acid; format: ADME, tissue-based
In short: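 Intestinal contents from undosed rats homogenized in 5 mL water. 100 μL of 1.0 mg/mL GA solution added, incubated about 24 h at 37 °C, duplicate. 1.0 mL extracted with ethyl acetate. LC-MS/MS with negative ESI, SIM at m/z 709.3 plus full and product-ion scans, acetonitrile gradient 50–90%.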

[5] = Drug level in Sprague-Dawley rat gut treated with gambogic acid at 4 mg/kg, iv; format: ADME, organism-based; set-up: dose 4 mg/kg, route intravenous; conditions: in vivo
[6] = Retention time of the compound in Sprague-Dawley rat feces treated with gambogic acid at 4 mg/kg, iv measured over 24 hrs by LC-DAD-MS/MS analysis; format: ADME, organism-based; set-up: dose 4 mg/kg, route intravenous; conditions: in vivo; in short: as §1

In the case of `CC(C)=CCC[C@]1(C)C=Cc2c(O)c3c(c(CC=C(C)C)c2O1)O[C@]12[C@H]4C[C@H](C(=O)[C@]1(C/C=C(/C)C(=O)O)OC4(C)C)C1OC12C3=O` (stereo partly drawn), the Retention_time [1] is reported as 43.8 min, the Drug metabolism [2] is reported as “metabolite_detected” and the Drug metabolism [3] is reported as “metabolite_detected”.
`CC(C)=CCC[C@]1(C)C=Cc2c(O)c3c(c(CC=C(C)C)c2O1)O[C@]12C(=C[C@@H]4C[C@H]1C(C)(C)O[C@@]2(C/C=C(/C)C(=O)O[C@@H]1O[C@H](CO)[C@@H](O)[C@H](O)[C@H]1O)C4=O)C3=O` showed a Retention_time [1] of 40.3 min.
`CC(C)=CCC[C@]1(C)C=Cc2c(O)c3c(c(CC=C(C)C)c2O1)O[C@]12C(C3=O)C(O[C@@H]3O[C@H](CO)[C@@H](O)[C@H](O)[C@H]3O)[C@@H]3C[C@H]1C(C)(C)O[C@@]2(C/C=C(/C)C(=O)O)C3=O` (stereo partly drawn) gave a Retention_time [1] of 38.7 min.
For `CC(C)=CCC[C@]1(C)C=Cc2c(O)c3c(c(CC=C(C)C)c2O1)O[C@]12C(C3=O)[C@@H](S(=O)(=O)O)[C@@H]3C[C@H]1C(C)(C)O[C@@]2(C/C=C(/C)C(=O)O)C3=O` (stereo partly drawn), the Drug metabolism [4] was “metabolite_detected”, the Drug metabolism [5] was “metabolite_detected” and the Retention_time [6] was 19.4 min.
